Data reported in publication PMC3270411 (Chemistry & biology, 2012).
Like-named read-outs stand apart in the source and are kept apart here.

Assays:
[1] = test system: c-Jun phosphorylation (pSer73) in HeLa cells; test: LanthaScreen TR-FRET c-Jun phosphorylation assay in HeLa cells; type: cell-based; details: read-out: p-c-Jun EC50 (nM) Hela
In short: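 HeLa cells stably expressing GFP-c-Jun(1–79), 10,000/well in Opti-MEM with 0.5% charcoal/dextran-treated FBS, 25 mM Hepes pH 7.3, no phenol red; overnight. Pretreated 90 min with compound, then 30 min with 5 ng/ml TNF-α. Lysed in buffer containing 2 nM terbium anti-c-Jun pSer73 antibody; 60 min equilibration at room temperature. TR-FRET: excitation 340 nm, ratio Em 520/Em 490.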

[2] = test system: c-Jun phosphorylation (phospho Ser73) in A375 cells; type: cell-based
p38a = p38a (Homo sapiens, UniProt Q16539); test: KiNativ cellular kinase profiling; type: cell-based; details: A375 cells, 1 μM, 3 hours
GSK3B = GSK3B (Homo sapiens, UniProt P49841); test: KiNativ cellular kinase profiling; type: cell-based; details: for Percent inhibition of kinase labeling by ATP-biotin: A375 cells, 1 μM, 3 hours, GSK3B, labeling site Lys2; for inhibition at 1 µM: A-375, read-out: Percent inhibition of kinase labeling by ATP-biotin
PFTAIRE1 = PFTAIRE1 (Homo sapiens, UniProt O94921); test: KiNativ cellular kinase profiling; type: cell-based; details: for Percent inhibition of kinase labeling by ATP-biotin: A375 cells, 1 μM, 3 hours, PFTAIRE1, labeling site Lys1; for inhibition at 1 µM: A-375, read-out: Percent inhibition of kinase labeling by ATP-biotin
ROCK1 = ROCK1 (Homo sapiens, UniProt Q13464); test: KiNativ cellular kinase profiling; type: cell-based; details: for Percent inhibition of kinase labeling by ATP-biotin: A375 cells, 1 μM, 3 hours, ROCK1, labeling site Other; for inhibition at 1 µM: A-375, read-out: Percent inhibition of kinase labeling by ATP-biotin
ROCK1,ROCK2 = test: KiNativ cellular kinase profiling; type: cell-based; details: A375 cells, 1 μM, 3 hours; ROCK1,ROCK2, labeling site Lys2
PKD2 = biological target: T1, PKD2 (Homo sapiens, UniProt Q9BZL6); test: KiNativ cellular kinase profiling; type: cell-based; details: for Percent inhibition of kinase labeling by ATP-biotin: A375 cells, 1 μM, 3 hours, PKD2, labeling site Lys1; for inhibition at 1 µM: A-375, read-out: Percent inhibition of kinase labeling by ATP-biotin
T1 sequence (Q9BZL6 1-878): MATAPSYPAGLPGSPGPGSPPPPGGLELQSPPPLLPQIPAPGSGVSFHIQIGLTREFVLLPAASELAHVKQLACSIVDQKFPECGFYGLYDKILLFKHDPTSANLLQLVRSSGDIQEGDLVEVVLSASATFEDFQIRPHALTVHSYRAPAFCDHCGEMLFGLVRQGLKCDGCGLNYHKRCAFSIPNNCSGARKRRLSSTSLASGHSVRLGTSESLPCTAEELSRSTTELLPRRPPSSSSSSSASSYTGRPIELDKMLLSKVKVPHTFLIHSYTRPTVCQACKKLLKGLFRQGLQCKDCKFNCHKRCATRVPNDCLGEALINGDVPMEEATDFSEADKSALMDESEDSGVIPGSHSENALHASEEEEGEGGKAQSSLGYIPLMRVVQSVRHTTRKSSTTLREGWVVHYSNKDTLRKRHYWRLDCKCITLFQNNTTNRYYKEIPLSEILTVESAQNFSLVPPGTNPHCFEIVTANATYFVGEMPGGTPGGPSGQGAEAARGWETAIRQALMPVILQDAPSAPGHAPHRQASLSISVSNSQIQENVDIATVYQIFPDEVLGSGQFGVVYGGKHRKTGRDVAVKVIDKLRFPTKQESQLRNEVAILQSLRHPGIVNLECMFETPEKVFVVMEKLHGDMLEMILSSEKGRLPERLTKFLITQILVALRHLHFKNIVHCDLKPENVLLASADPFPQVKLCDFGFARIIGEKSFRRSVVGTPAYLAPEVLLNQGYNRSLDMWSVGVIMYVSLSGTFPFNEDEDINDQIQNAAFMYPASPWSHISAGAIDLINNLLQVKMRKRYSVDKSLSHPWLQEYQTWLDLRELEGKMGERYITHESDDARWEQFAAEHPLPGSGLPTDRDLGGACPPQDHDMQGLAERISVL

MARK2 = MARK2 (Homo sapiens, UniProt Q7KZI7); test: KiNativ cellular kinase profiling; type: cell-based; details: for Percent inhibition of kinase labeling by ATP-biotin: A375 cells, 1 μM, 3 hours, MARK2, labeling site Lys1; for inhibition at 1 µM: A-375, read-out: Percent inhibition of kinase labeling by ATP-biotin
CK1d,CK1e = test: KiNativ cellular kinase profiling; type: cell-based; details: A375 cells, 1 μM, 3 hours, labeling site Lys2
IKKb = biological target: T2, IKKb (Homo sapiens, UniProt O14920); test: KiNativ cellular kinase profiling; type: cell-based; details: for Percent inhibition of kinase labeling by ATP-biotin: A375 cells, 1 μM, 3 hours, IKKb, labeling site Lys2; for inhibition at 1 µM: A-375, read-out: Percent inhibition of kinase labeling by ATP-biotin
T2 sequence (O14920 1-756): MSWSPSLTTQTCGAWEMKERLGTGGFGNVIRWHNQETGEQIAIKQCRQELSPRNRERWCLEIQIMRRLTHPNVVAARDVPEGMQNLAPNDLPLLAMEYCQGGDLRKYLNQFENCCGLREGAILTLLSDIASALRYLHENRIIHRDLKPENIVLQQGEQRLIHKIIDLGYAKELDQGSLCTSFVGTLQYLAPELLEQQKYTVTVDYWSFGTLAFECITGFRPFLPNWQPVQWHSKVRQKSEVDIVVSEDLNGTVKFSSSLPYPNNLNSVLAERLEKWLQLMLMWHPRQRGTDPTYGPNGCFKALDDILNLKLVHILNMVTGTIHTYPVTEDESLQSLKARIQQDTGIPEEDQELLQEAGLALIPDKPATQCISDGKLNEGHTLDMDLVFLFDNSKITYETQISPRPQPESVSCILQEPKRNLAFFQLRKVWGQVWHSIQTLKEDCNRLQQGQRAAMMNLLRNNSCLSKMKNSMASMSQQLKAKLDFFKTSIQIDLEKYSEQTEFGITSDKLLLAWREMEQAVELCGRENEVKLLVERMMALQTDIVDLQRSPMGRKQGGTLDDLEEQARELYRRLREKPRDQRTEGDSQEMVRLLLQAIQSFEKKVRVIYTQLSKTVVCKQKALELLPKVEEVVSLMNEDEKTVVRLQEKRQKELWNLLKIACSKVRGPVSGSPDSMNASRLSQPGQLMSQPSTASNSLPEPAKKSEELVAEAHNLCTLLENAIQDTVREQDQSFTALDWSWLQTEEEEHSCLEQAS

[3] = test system: ZC1/HGK,ZC2/TNIK, ZC3/MINK; test: KiNativ cellular kinase profiling; type: cell-based; details: A375 cells, 1 μM, 3 hours, labeling site Lys2
ZC2/TNIK = ZC2/TNIK (Homo sapiens, UniProt Q9UKE5); test: KiNativ cellular kinase profiling; type: cell-based; details: for Percent inhibition of kinase labeling by ATP-biotin: A375 cells, 1 μM, 3 hours, ZC2/TNIK, labeling site Lys1; for inhibition at 1 µM: A-375, read-out: Percent inhibition of kinase labeling by ATP-biotin
MAP2K1,MAP2K2 = test: KiNativ cellular kinase profiling; type: cell-based; details: A375 cells, 1 μM, 3 hours; MAP2K1,MAP2K2, labeling site Lys2
TAO1,TAO3 = test: KiNativ cellular kinase profiling; type: cell-based; details: A375 cells, 1 μM, 3 hours; TAO1,TAO3, labeling site Lys2
BRAF = BRAF (Homo sapiens, UniProt P15056); test: KiNativ cellular kinase profiling; type: cell-based; details: for Percent inhibition of kinase labeling by ATP-biotin: A375 cells, 1 μM, 3 hours, BRAF, labeling site Lys2; for inhibition at 1 µM: A-375, read-out: Percent inhibition of kinase labeling by ATP-biotin
[4] = test system: panel of 442 distinct kinases; test: KINOMEscan kinase-binding panel
[5] = Hela cells, TNF-α stimulation, TR-FRET
[6] = read-out: p-c-Jun EC50 (nM) A375, A375 cells, anisomycin stimulation, microscopy

ZC2/TNIK, sequence (Q9UKE5 whole entry): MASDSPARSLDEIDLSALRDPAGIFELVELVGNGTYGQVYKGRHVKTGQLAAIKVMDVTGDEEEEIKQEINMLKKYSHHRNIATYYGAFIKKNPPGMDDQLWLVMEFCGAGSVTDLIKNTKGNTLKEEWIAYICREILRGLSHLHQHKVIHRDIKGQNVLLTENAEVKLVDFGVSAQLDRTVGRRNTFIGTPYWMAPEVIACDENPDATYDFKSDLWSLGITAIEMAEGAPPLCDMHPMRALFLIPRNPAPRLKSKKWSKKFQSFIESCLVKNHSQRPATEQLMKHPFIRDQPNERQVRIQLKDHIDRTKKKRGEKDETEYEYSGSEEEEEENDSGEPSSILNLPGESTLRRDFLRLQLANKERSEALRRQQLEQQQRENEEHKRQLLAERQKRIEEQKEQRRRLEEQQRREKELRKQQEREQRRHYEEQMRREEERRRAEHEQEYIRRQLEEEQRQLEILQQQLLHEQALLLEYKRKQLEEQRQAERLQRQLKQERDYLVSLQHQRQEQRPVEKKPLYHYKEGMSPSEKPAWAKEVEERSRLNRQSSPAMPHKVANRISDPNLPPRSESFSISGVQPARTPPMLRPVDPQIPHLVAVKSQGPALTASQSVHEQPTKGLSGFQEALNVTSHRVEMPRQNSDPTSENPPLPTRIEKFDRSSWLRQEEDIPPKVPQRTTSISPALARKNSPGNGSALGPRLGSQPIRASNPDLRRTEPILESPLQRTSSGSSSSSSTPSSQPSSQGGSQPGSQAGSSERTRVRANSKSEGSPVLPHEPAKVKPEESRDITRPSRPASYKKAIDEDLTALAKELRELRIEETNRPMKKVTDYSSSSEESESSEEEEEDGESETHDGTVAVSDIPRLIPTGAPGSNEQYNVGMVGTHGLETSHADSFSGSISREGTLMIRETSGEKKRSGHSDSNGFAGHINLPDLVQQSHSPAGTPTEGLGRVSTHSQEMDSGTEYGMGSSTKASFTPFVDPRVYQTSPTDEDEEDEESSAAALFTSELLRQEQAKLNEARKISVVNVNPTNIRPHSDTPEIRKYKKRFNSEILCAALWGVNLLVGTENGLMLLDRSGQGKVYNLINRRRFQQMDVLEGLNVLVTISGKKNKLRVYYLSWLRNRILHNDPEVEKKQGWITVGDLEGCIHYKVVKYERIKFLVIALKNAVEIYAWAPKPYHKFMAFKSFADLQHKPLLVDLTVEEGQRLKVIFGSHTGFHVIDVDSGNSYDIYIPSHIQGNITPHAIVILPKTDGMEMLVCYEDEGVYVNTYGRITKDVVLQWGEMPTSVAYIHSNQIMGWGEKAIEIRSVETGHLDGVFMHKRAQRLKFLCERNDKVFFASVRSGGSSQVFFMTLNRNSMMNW
GSK3B, sequence (P49841 whole entry): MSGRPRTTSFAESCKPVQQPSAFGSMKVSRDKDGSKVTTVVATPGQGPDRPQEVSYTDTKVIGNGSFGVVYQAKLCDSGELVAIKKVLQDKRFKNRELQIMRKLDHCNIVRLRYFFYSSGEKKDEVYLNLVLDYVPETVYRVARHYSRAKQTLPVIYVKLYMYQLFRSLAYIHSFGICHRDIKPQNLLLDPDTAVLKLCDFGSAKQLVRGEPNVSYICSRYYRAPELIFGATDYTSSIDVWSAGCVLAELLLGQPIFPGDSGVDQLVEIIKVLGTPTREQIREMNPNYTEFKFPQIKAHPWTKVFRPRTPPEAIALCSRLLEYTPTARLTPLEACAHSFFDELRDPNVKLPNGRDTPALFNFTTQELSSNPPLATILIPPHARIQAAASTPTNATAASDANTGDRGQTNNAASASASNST
ROCK1, sequence (Q13464 whole entry): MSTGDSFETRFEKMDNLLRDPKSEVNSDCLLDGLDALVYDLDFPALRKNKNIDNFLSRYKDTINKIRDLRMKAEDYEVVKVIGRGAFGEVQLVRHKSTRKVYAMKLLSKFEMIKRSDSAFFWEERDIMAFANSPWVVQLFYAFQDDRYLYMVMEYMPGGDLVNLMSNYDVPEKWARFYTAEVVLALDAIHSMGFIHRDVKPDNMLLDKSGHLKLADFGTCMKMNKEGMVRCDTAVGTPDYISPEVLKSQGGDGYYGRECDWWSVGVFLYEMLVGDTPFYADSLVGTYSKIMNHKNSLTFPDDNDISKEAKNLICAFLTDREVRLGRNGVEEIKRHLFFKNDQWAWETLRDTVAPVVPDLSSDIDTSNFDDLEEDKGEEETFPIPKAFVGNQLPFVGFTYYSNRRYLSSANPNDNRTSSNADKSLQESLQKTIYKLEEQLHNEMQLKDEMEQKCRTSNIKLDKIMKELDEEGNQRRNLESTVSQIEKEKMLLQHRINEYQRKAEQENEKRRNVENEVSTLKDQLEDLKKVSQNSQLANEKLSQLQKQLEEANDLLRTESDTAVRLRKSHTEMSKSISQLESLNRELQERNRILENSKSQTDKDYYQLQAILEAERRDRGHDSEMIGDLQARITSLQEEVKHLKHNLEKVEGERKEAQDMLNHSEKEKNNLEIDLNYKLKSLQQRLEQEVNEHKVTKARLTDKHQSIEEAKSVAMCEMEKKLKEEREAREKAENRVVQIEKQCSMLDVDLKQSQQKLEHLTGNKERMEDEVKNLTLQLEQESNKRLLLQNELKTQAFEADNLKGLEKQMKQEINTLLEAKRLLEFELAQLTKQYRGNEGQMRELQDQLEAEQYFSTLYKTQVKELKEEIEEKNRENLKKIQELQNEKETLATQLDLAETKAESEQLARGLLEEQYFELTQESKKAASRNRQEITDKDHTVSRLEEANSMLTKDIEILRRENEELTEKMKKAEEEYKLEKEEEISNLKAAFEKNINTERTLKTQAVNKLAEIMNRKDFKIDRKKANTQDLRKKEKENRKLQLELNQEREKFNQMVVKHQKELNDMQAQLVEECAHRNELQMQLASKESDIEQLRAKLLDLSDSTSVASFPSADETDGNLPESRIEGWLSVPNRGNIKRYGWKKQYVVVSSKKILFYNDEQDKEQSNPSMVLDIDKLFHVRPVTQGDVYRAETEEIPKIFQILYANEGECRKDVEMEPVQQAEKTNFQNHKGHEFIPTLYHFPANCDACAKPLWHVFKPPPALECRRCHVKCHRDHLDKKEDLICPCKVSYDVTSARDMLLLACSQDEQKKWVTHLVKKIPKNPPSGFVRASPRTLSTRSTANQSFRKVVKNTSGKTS
p38a, sequence (Q16539 whole entry): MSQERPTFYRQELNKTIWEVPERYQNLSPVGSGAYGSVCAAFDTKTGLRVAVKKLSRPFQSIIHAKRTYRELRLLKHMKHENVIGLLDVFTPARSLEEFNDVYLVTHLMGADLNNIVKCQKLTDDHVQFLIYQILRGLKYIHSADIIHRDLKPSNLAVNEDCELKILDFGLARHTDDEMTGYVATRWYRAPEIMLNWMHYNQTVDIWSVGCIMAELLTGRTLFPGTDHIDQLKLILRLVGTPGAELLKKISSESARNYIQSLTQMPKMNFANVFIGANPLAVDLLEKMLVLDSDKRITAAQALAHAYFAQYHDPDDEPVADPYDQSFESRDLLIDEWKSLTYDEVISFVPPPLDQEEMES
MARK2, sequence (Q7KZI7 whole entry): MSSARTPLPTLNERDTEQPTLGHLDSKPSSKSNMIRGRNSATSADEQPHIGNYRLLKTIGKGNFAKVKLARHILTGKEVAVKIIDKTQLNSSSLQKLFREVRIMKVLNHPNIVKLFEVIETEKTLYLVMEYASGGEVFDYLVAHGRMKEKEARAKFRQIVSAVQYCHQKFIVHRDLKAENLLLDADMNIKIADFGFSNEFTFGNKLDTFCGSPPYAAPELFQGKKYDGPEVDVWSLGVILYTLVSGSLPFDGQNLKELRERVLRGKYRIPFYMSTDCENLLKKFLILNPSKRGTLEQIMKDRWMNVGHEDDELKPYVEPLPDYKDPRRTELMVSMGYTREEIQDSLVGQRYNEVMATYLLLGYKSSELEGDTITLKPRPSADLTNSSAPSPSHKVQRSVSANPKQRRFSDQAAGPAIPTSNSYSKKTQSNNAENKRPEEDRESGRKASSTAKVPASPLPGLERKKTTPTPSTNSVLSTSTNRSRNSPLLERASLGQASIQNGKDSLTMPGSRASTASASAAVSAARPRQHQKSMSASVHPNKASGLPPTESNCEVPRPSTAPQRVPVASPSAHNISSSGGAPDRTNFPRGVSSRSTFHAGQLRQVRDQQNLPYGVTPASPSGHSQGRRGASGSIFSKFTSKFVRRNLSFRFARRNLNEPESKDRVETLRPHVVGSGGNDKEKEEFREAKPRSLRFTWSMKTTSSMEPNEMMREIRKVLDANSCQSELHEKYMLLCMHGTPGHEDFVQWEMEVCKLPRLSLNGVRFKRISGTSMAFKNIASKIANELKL
PFTAIRE1, sequence (O94921 whole entry): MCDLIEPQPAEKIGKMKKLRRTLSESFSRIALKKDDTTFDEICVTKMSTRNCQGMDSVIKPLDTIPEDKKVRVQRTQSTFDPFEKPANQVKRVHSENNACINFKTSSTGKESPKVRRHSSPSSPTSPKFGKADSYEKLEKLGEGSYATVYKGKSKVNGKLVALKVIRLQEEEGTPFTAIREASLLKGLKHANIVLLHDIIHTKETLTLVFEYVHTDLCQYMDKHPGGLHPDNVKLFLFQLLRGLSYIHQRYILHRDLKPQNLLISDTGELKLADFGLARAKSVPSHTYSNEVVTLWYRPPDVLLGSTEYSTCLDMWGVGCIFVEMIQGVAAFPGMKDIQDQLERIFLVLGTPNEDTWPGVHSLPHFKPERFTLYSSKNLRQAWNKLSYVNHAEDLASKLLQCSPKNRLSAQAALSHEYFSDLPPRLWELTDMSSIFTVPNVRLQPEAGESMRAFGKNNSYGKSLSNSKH

Row | EC50 ([1]; Homo sapiens, HeLa) [nM] | inhibition at 1 µM (GSK3B) [%] | inhibition at 1 µM (PFTAIRE1) [%] | inhibition at 1 µM (ROCK1) [%] | inhibition at 1 µM (PKD2) [%] | inhibition at 1 µM (MARK2) [%] | inhibition at 1 µM (IKKb) [%] | inhibition at 1 µM (ZC2/TNIK) [%] | inhibition at 1 µM (BRAF) [%] | SMILES | EC50 [1, 5] [nM] | EC50 [2, 6] [nM] | Percent inhibition of kinase labeling by ATP-biotin (p38a; labeling site Lys2) [%] | Percent inhibition of kinase labeling by ATP-biotin (p38a; labeling site Other) [%] | Percent inhibition of kinase labeling by ATP-biotin (GSK3B) [%] | Percent inhibition of kinase labeling by ATP-biotin (PFTAIRE1) [%] | Percent inhibition of kinase labeling by ATP-biotin (ROCK1,ROCK2) [%] | Percent inhibition of kinase labeling by ATP-biotin (CK1d,CK1e) [%] | Percent inhibition of kinase labeling by ATP-biotin [3] [%] | Percent inhibition of kinase labeling by ATP-biotin (MAP2K1,MAP2K2) [%] | Percent inhibition of kinase labeling by ATP-biotin (TAO1,TAO3) [%] | also measured
1 | – | – | – | – | – | – | – | – | – | CCC(=O)Nc1cccc(C(=O)Nc2ccc(Nc3nccc(-c4cccnc4)n3)cc2)c1 [JNK-IN-6] | 6760 | 1900 | 32.6 | 12.4 | 23.6 | −6 | 11.6 | 32.4 | 8.8 | 24.3 | 35.8 | Percent inhibition of kinase labeling by ATP-biotin (ROCK1): 24.4%; Percent inhibition of kinase labeling by ATP-biotin (PKD2): 12%; Percent inhibition of kinase labeling by ATP-biotin (MARK2): 13.4%; Percent inhibition of kinase labeling by ATP-biotin (IKKb): 33.4%; Percent inhibition of kinase labeling by ATP-biotin (ZC2/TNIK): −15.9%; Percent inhibition of kinase labeling by ATP-biotin (BRAF): 8.9%
2 | 486 | -8.5 | 38.1 | 10 | 4.9 | 9.6 | -6.5 | 9.9 | -23.7 | Cc1cc(NC(=O)c2cccc(NC(=O)/C=C/CN(C)C)c2)ccc1Nc1nccc(-c2cccnc2)n1 [JNK-IN-8] | – | – | – | – | – | – | −17.1 | −21.8 | −11.3 | 3.2 | 2.9 | EC50 ([2]; Homo sapiens, A-375, read-out: p-c-Jun EC50 (nM) A375): 338 nM
3 | 48 | 67.1 | 12.8 | -8.2 | 40.9 | 20.8 | -11.2 | > 80 | 27.8 | CN(C)C/C=C/C(=O)Nc1cccc(C(=O)Nc2ccc(Nc3nccc(-c4c(-c5ccccc5)nn5ccccc45)n3)cc2)c1 [JNK-IN-11] | – | – | – | – | – | – | −33.9 | 88.4 | 65.1 | −10.4 | 34.1 | –
4 | – | – | – | – | – | – | – | – | – | CN(C)C/C=C/C(=O)Nc1cccc(C(=O)Nc2ccc(Nc3nccc(/C(C#N)=C4\Nc5ccccc5S4)n3)cc2)c1 [JNK-IN-12] | 605 | 134 | −28 | −13.8 | −29.6 | 25.7 | −91 | −75 | −25.5 | −3.7 | −10.8 | S (10) score (ratio number of kinases inhibited more than 90 percent) ([4]; screening concentration 1 μM): 0.025; Percent inhibition of kinase labeling by ATP-biotin (ROCK1): −97%; Percent inhibition of kinase labeling by ATP-biotin (PKD2): −79%; Percent inhibition of kinase labeling by ATP-biotin (MARK2): −41.1%; Percent inhibition of kinase labeling by ATP-biotin (IKKb): −97.5%; Percent inhibition of kinase labeling by ATP-biotin (ZC2/TNIK): −8.9%; Percent inhibition of kinase labeling by ATP-biotin (BRAF): 6.2%

Row | SMILES | EC50 ([1]; Homo sapiens, HeLa) [nM] | inhibition at 1 µM (GSK3B) [%] | inhibition at 1 µM (PFTAIRE1) [%] | inhibition at 1 µM (ROCK1) [%] | inhibition at 1 µM (PKD2) [%] | inhibition at 1 µM (MARK2) [%] | inhibition at 1 µM (IKKb) [%] | inhibition at 1 µM (ZC2/TNIK) [%] | inhibition at 1 µM (BRAF) [%] | EC50 [1, 5] [nM] | EC50 [2, 6] [nM] | Percent inhibition of kinase labeling by ATP-biotin (p38a; labeling site Lys2) [%] | Percent inhibition of kinase labeling by ATP-biotin (p38a; labeling site Other) [%] | Percent inhibition of kinase labeling by ATP-biotin (GSK3B) [%] | Percent inhibition of kinase labeling by ATP-biotin (PFTAIRE1) [%] | Percent inhibition of kinase labeling by ATP-biotin (ROCK1,ROCK2) [%] | Percent inhibition of kinase labeling by ATP-biotin (CK1d,CK1e) [%] | Percent inhibition of kinase labeling by ATP-biotin [3] [%] | Percent inhibition of kinase labeling by ATP-biotin (MAP2K1,MAP2K2) [%] | Percent inhibition of kinase labeling by ATP-biotin (TAO1,TAO3) [%] | also measured
5 | CN(C)C/C=C/C(=O)Nc1cccc(C(=O)Nc2ccc(Nc3nccc(-c4cccnc4)n3)cc2)c1 [JNK-IN-7] | 130 | 12.3 | 75.3 | -11.9 | 13.6 | 23.6 | -10.1 | 20.9 | 7 | – | – | – | – | – | – | −21.5 | 8.4 | 8.3 | 3.2 | 13.1 | number of kinases with binding inhibition of 95% or more ([4]; 1.0 μM): approximately 14 kinases
